# Screening results from PubChem BioAssay.
# ADAM10 inh: human ADAM10 inhibitors, primary screen, biochemical, QFRET, HTS. Disintegrin and metalloproteinase domain-containing protein 10 (Homo sapiens), O14672. recombinant ADAM10, EDANS/DABCYL FRET peptide cleavage, 3 h. inhibition, % at 7 µM. 370,000 tested, 0.62% active. AID 720582, 2013;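 active = inhibition above a per-campaign cutoff equal to the mean of compounds falling between control-based bounds plus 3 SD, cut at about 20% in these data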;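 also: 0% = DMSO wells while the 100% control is not disclosed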
# SENP1 inh: human SENP1 catalytic domain inhibitors, primary screen, biochemical, FRET, uHTS. Sentrin-specific protease 1 (Homo sapiens), Q9P0U3. recombinant SENP1 catalytic domain, CyPet-SUMO1-YPet FRET cleavage. inhibition, % at 10 µM. 360,000 tested, 0.21% active;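 active = inhibition at least 30% at 10 µM, raw YFP signal under a set limit, fluorescence ratio 0.5 to 1.5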;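 also: 0% = enzyme with DMSO and 100% = no enzyme wells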
#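 Assay system: hSENP1 catalytic domain, recombinant. Amount: SENP1 enzyme, 20 pM final. Schedule: 50 min reaction, RT, dark. Technique: FRET, CFP and YFP emission. Control set: no-enzyme wells low, DMSO-plus-enzyme wells high control.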
# FAS TE block: FAS thioesterase domain inhibitors, primary screen, biochemical, fluorescence intensity, uHTS. Fatty acid synthase (Homo sapiens), P49327. recombinant FAS-TE, OMFH fluorogenic substrate, fluorescence endpoint. inhibition, % at 15 µM. 360,000 tested, 0.67% active. AID 602261, 2012;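 active = compounds whose normalised, plate-corrected inhibition of enzyme fluorescence in the single-dose primary screen is 50% or more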;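 also: 0% = DMSO with enzyme and 100% = substrate without enzyme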
# ADAM17 inh: ADAM17 inhibitors, primary screen, biochemical, QFRET; Disintegrin and metalloproteinase domain-containing protein 17 (Homo sapiens), P78536; recombinant ADAM17, EDANS/DABCYL FRET peptide cleavage; inhibition, % at 6.95 µM; 370,000 tested, 0.83% active; AID 720648, 2013;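 active = inhibition above the mean of compounds lying between control limits plus 3 SD, set per campaign, cut at about 8.5% in these data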;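 also: 0% = DMSO-only wells as the low control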
# FAS-TE inh conf: FAS thioesterase domain inhibitors, confirmation, biochemical, fluorescence intensity, single concentration; shares compounds with FAS TE block; recombinant FAS-TE, OMFH fluorogenic substrate; inhibition, % at 15 µM; 2,300 tested, 45% active; AID 624325, 2012;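 active = compounds inhibiting the enzyme by at least 50% at 15 µM in any one of the replicates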;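 also: 0% = enzyme with DMSO only and 100% = wells lacking enzyme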
# Starred values were filed as active, the others as inactive; i = inactive; / = not tested or not shown. Only some compounds are listed: those with a hit (about 1.9% of all), similar ones and a draw of the others.
SMILES,ADAM10 inh,SENP1 inh,FAS TE block,ADAM17 inh,FAS-TE inh conf
O=c1c2ccccc2c(C=Nc2cccc(S(=O)(=O)NC3=NCCCCC3)c2)c(O)n1Cc1ccccc1,-31,-55,65*,-16,5
C#CCN1C(C(=O)OC)CN(CCCCCC)CCS1(=O)=O (configuration not stated),2,/,/,0,/
N#C/C(=C\c1c(N2CCC(C(N)=O)CC2)nc2ccccn2c1=O)S(=O)(=O)c1ccc(Cl)cc1,-6,-35,55*,-3,30*
Cc1cccc([C@@H]2[C@@H]3C(=O)N(Cc4ccccc4)C(=O)[C@@H]3[C@]3(CC(C)C)C(=O)N(c4cccc(Cl)c4)C(=O)N23)c1,15,1,72*,3,27
COc1ccc2c(c1)[C@H]1[C@H](CO2)[C@H](c2ccccc2)[C@]2(C)C(=O)Nc3ccc(F)cc3C(=O)N12,17,-1,40,6,/
OC[C@@H]1CC[C@@H]2O[C@H](CCc3ccc(-c4ccc(F)cc4)cc3)[C@@H](n3cc(C4CC4)nn3)C[C@@H]2O1,2,/,/,4,/
CCCCN1C(=O)C2(NNc3ccccc3O2)c2ccccc21 (configuration not stated),-2,45,3,-4,/
Cc1nn(CCC(=O)NNC(=O)NCc2ccccc2)c(C)c1[N+](=O)[O-],-7,/,/,-1,/
Cc1c(Cl)c([N+](=O)[O-])nn1CCCC(=O)Nc1cc(Oc2ccccc2)cc([N+](=O)[O-])c1,-10,1,53*,-1,10
O=C1OCCN1C(=O)[C@H]1[C@H](c2ccccc2)C(c2ccccc2)=NN1c1ccc(Br)cc1,i,-115,90*,-155,41
O=C(Cc1ccccc1)NCCSCc1ccc(Cl)cc1,-5,2,5,1,/
CN(C)S(=O)(=O)c1ccc(N2C(=O)CC2(/C=C/c2ccccc2)C(=O)NC2CCCC2)cc1 (configuration not stated),-4,1,60*,1,29
O=C(CNc1ccccc1)N/N=C/c1cc([N+](=O)[O-])ccc1N1CCCC1,2,-39,52*,-5,29
CCOc1ccc(-c2cc(C(C)=O)c3n(c2=O)CCC3)cc1,-9,/,/,-9,/
Cc1nn(CCc2nn[nH]n2)c2nc(-c3ccc(C4CCCCC4)cc3)cc(C(F)(F)F)c12,-38,1,69*,-20,14
O=[N+]([O-])c1ccc(S(=O)(=O)Nc2ccc(-c3ccccc3)cc2)cc1,15,1,70*,5,70*
COc1ccc(C=Nn2c(-c3ccc(F)cc3)n[nH]c2=S)cc1OCc1ccccc1,0,/,/,-1,/
COc1ccc(C(=O)O)cc1NC(=S)NC(=O)c1ccc(-c2ccc(Cl)cc2)o1,-8,-2,58*,-1,66*
Cc1c(Br)c([N+](=O)[O-])nn1CCCC(=O)N1CCN(c2ccccc2)CC1,1,-3,54*,-2,43*
Cc1ccc(NC(=O)CN(C)C(=O)c2ccc(Cl)c([N+](=O)[O-])c2)cc1,2,2,60*,-5,68*
O=C([C@@H]1C[C@H]1c1ccccc1)N1CC[C@H]2[C@H](CCCN2Cc2cc(F)cc(F)c2)C1,-3,/,/,-1,/
Cc1cc(C(C)(C)C)cc(C)c1COC(=O)CN1C(=O)NC2(CCCC2)C1=O,-2,-1,52*,3,56*
CC(C)c1ccc(CCNC(=O)c2ccc([N+](=O)[O-])cc2)cc1,10,0,66*,5,73*
COc1ccc2nc(NC(=O)C3CCN(S(=O)(=O)c4cnc[nH]4)CC3)sc2c1,-6,0,-43,-5,/
CC(C)(C)NC(=O)c1ccc(COc2ccc(Cl)cc2Cl)o1,7,2,65*,4,21
SMILES,ADAM10 inh,SENP1 inh,FAS TE block,ADAM17 inh,FAS-TE inh conf
CCN(CC)C(=O)C1CCCN(c2ccc([N+](=O)[O-])cc2/C=N/NC(=O)c2cccc([N+](=O)[O-])c2)C1 (configuration not stated),10,-5,77*,4,26
Cc1ccccc1COC(=O)CN1C(=O)NC2(CCCC2)C1=O,-9,-1,-4,0,/
O=[N+]([O-])c1cc(-c2nnc(C34CC5CC(CC(C5)C3)C4)o2)cc([N+](=O)[O-])c1,-2,2,53*,1,12
Cc1c(Cl)c([N+](=O)[O-])nn1CCCC(=O)N1CCN(c2ccccc2)CC1,-10,0,46,6,/
CCCCC(=O)N/N=C/c1cc([N+](=O)[O-])ccc1N1CCOCC1,1,-1,66*,0,74*
O=C(CC1C[C@H](C(=O)N2CCOCC2)[C@@]2(CCC3CCCC3)c3[nH]c4ccccc4c3CCN2C1=O)NCc1cccc(C(F)(F)F)c1 (some centres not stated),-7,-1,61*,-2,34*
C[C@@H]1CCN(C2CC2)S(=O)(=O)c2ccc(N3CCC[C@@H]3CO)cc2O1,-3,/,/,-4,/
CN(Cc1cccs1)C(=O)Cn1cnc2cc([N+](=O)[O-])ccc2c1=O,-23,-14,53*,-7,55*
O=C(CSc1ncnc2c1cnn2-c1ccccc1)NC1CCS(=O)(=O)C1 (configuration not stated),-33,-2,64*,-1,72*
OCCN1CCCC12CCC(c1ccccc1)CC2 (configuration not stated),0,/,/,0,/
COc1cc(NC(=S)N2CCC(C(O)(c3ccccc3)c3ccccc3)CC2)cc(OC)c1,6,1,53*,2,32
C=C1CC(COc2ccc3c(C)c(Cl)c(=O)oc3c2)(c2ccccc2)OC1=O (configuration not stated),i,1,53*,-274,46*
O=C1[C@H]2[C@@H](c3ccc(F)cc3)N3C(=O)N(c4cccc(Cl)c4)C(=O)[C@@]3(Cc3ccc(Cl)cc3)[C@H]2C(=O)N1C1CCCCC1,8,1,86*,0,19
O=C(COC(=O)c1cc([N+](=O)[O-])ccc1N1CCOCC1)NCc1ccc(F)cc1,-3,0,88*,0,81*
COc1ccc2c(c1)[C@@H]1[C@H](CO2)[C@H](c2ccccc2)[C@]2(C)C(=O)Nc3ccc(C)cc3C(=O)N12,/,-3,83*,/,-3
Nc1[nH]c(C(=O)c2ccccc2)c(-c2ccc(F)cc2)c1C(=O)c1c[nH]c2ccccc12,-11,/,/,5,/
Cc1cc(C)c(S(=O)(=O)c2ccc(Cl)cc2)c(Cl)n1,-4,3,10,-5,/
CC(C)(C)N1C(=O)[C@H]2[C@@H](c3ccc(Br)cc3)N3C(=O)N(c4cccc(Cl)c4)C(=O)[C@@]3(Cc3ccccc3)[C@H]2C1=O,-5,2,96*,1,6
CC(=O)c1cccc(NC(=O)CN2C(=O)NC3(CCCCCCC3)C2=O)c1,-4,-2,-7,1,/
N#Cc1ccc(NC(=O)OC2CC3CC2[C@H]2CCCCN2C3)cc1 (some centres not stated),-9,/,/,-8,/
COc1cc2c(cc1NC(=O)CSc1nnc(-c3ccccc3F)n1-c1ccc(C)cc1)oc1ccccc12,-13,/,/,2,/
